We go through eleven molecules from ChEMBL document CHEMBL1153911 (Bioorg Med Chem Lett, 2009).

Structures are written as SMILES. Where only a bound is given, the exact number is not on record here.

For experiment [1], the target named is Delta-type opioid receptor (Homo sapiens, UniProt P41143). The experiment in a line: Displacement of [3H]NTI from delta opioid receptor expressed in CHO cells. Format: cell-based. The gist of the method:
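CHO cell membranes (50 µg) expressing cloned mu, delta or kappa opioid receptors, labelled with […] (mu), [3H]NTI (delta) or [3H]norBNI (kappa), with varying drug concentrations, 90 min at 30 °C. IC50 from Hill-plot linear regression, converted to Ki by Cheng-Prusoff.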
Background: Displacement assays read how much labelled ligand stays bound in the presence of the test substance.

Experiment [2] deals with T1, Mu-type opioid receptor (Homo sapiens, UniProt P35372). The experiment in a line: […] activity against mu opioid receptor expressed in CHO cells assessed as stimulation [35S]GTPgammaS binding relative to DAMGO. Format: functional, cell-based. Further details: concentration or dose not given beside the values. The gist of the method: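 Membranes (10 µg) from the same receptor-expressing CHO cells incubated 30 min with 10 µM GDP, 0.1 nM [35S]GTPγS and varying drug concentrations. Nonspecific binding defined by 10 µM unlabelled GTPγS. Relative Emax and EC50 from nonlinear regression of concentration-effect curves.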
T1 sequence (P35372 whole entry): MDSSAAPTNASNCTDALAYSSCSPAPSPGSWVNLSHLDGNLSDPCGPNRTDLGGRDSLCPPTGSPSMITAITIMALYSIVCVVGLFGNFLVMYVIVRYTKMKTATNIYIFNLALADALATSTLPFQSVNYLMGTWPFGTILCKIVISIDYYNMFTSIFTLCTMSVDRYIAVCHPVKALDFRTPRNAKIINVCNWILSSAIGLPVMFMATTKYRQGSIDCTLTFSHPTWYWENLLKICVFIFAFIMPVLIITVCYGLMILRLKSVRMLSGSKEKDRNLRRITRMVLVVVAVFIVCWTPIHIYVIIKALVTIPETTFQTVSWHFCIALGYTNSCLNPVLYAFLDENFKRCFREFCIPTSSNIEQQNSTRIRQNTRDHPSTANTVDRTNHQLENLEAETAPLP

For experiment [3], the target named is Kappa-type opioid receptor (Homo sapiens, UniProt P41145). Kind of experiment: Displacement of [3H]norBNI from kappa opioid receptor expressed in CHO cells. Format: cell-based.
Chain of Kappa-type opioid receptor (P41145 whole entry): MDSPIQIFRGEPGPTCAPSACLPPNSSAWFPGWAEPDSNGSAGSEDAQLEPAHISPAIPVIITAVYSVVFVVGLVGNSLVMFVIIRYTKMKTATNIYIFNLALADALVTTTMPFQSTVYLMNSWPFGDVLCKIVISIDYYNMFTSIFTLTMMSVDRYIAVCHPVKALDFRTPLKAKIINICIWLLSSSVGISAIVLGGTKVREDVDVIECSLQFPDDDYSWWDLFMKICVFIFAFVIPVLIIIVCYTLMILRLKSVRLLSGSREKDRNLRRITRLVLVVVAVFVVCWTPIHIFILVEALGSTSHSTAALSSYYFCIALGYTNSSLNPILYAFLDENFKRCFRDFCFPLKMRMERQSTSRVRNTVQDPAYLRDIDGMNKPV
The target in experiment [4] is T1, Mu-type opioid receptor. Kind of experiment: Displacement of [3H]DAMGO from mu opioid receptor expressed in CHO cells. Format: cell-based.
Experiment [5] is filed under the species Homo sapiens. The experiment in a line: Selectivity ratio of Ki for kappa opioid receptor to Ki for mu opioid receptor. In a few lines: (§1)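 CHO cell membranes (50 µg) expressing cloned mu, delta or kappa opioid receptors, labelled with […] (mu), [3H]NTI (delta) or [3H]norBNI (kappa), with varying drug concentrations, 90 min at 30 °C. […] IC50 from Hill-plot linear regression, converted to Ki by Cheng-Prusoff.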

The species named for experiment [6] is Homo sapiens. The experiment in a line: Selectivity ratio of Ki for delta opioid receptor to Ki for mu opioid receptor. In a few lines: as §1
Experiment [7] deals with T1, Mu-type opioid receptor. The note with it: CHO.

A word on the Ki: it is a dissociation constant, usually derived from enzyme kinetics or from competition with a known ligand.

Chain of Delta-type opioid receptor (P41143 whole entry): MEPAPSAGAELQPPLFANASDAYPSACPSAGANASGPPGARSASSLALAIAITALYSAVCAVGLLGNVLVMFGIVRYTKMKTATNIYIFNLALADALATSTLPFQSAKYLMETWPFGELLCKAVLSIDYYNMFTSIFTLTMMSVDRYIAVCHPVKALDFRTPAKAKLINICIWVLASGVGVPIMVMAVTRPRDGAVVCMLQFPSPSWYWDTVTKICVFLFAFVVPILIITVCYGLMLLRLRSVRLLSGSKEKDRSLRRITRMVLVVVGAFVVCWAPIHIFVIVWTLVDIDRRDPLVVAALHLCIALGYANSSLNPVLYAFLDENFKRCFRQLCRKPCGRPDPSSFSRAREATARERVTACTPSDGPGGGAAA

With `COC(=O)/C=C/C(=O)N[C@@H]1CC[C@@]2(O)[C@H]3Cc4ccc(O)c5c4[C@@]2(CCN3CC2CC2)[C@H]1O5`, the values for the Ki (in experiment [1]; in experiment [3]; at Mu-type opioid receptor [4]) were 27.8 nM, 0.94 nM and 0.41 nM, respectively. Further, the Activity on Mu-type opioid receptor [2] came to 0%.
On to `COc1cccc2c1[C@]13CCN(CC4CC4)[C@H](C2)[C@]1(OC)CCC(=O)C3`, for which the Ratio Ki in the experiment listed under Homo sapiens [5] was 45; in the experiment listed under Homo sapiens [6] it was 40.
Take `O=C(O[C@@]12CCC(=O)[C@@H]3Oc4c(O)ccc5c4[C@@]31CCN(CC1CC1)[C@@H]2C5)c1ccccn1`: the results for the Ratio Ki in the experiment filed under Homo sapiens [5] and in the experiment filed under Homo sapiens [6] were 182 and 838, respectively. In addition, the Ke on Mu-type opioid receptor [7] stood at 0.2 nM. Moreover, at Mu-type opioid receptor [2], the Activity turned out to be 0%.
With `O=C(O[C@@]12CCC(=O)[C@@H]3Oc4c(O)ccc5c4[C@@]31CCN(CC1CC1)[C@@H]2C5)c1ccccc1`, the Ratio Ki is 5 in the experiment listed under Homo sapiens [5] and greater than 81 in the experiment filed under Homo sapiens [6]. On Mu-type opioid receptor [2], the Activity turned out to be 0%.
Take `O=C(O[C@@]12CCC(=O)[C@@H]3Oc4c(O)ccc5c4[C@@]31CCN(CC1CC1)[C@@H]2C5)c1ccncc1`: the Ratio Ki in the experiment listed under Homo sapiens [5] turned out to be 9; in the experiment filed under Homo sapiens [6], 73. Also, the Activity on Mu-type opioid receptor [2] came to 0%.
As for `O=C(O[C@@]12CCC(=O)[C@@H]3Oc4c(O)ccc5c4[C@@]31CCN(CC1CC1)[C@@H]2C5)c1ccc2ccccc2c1`, the Ratio Ki in the experiment filed under Homo sapiens [5] is less than 1; in the experiment listed under Homo sapiens [6], 4. The Activity on Mu-type opioid receptor [2] was found to be 0%.
The corresponding values for `C[C@@H](O)[C@H](NC(=O)[C@H](NC(=O)[C@@H](NC(=O)[C@H](CCCNC(=N)N)NC(=O)C(Cc1c[nH]c2ccccc12)NC(=O)[C@@H](Cc1ccc(O)cc1)NC(=O)[C@H](CS)NC(=O)[C@H](N)Cc1ccccc1)[C@@H](C)O)C(C)(C)S)C(=O)O` (stereo in doubt) are 501, 713 and 0%.
For `O=C(O[C@@]12CCC(=O)[C@@H]3Oc4c(O)ccc5c4[C@@]31CCN(CC1CC1)[C@@H]2C5)c1ccc2ccccc2n1`, in that order: 47, 16 and 0%.
In the case of `O=C(O[C@@]12CCC(=O)[C@@H]3Oc4c(O)ccc5c4[C@@]31CCN(CC1CC1)[C@@H]2C5)c1cc2ccccc2cn1`, the Ratio Ki in the experiment listed under Homo sapiens [5] and in the experiment listed under Homo sapiens [6] was greater than 146 in each case. The Activity on Mu-type opioid receptor [2] turned out to be 0%.
In the case of `O=C(O[C@@]12CCC(=O)[C@@H]3Oc4c(O)ccc5c4[C@@]31CCN(CC1CC1)[C@@H]2C5)c1cccnc1`, the Ratio Ki in the experiment listed under Homo sapiens [5] is 30; in the experiment listed under Homo sapiens [6] it was 107. In addition, the Activity at Mu-type opioid receptor [2] came out at 0%.
Consider `O=C(O[C@@]12CCC(=O)[C@@H]3Oc4c(O)ccc5c4[C@@]31CCN(CC1CC1)[C@@H]2C5)c1cnc2ccccc2c1`, for which the Ratio Ki in the experiment listed under Homo sapiens [5] amounted to 55; in the experiment listed under Homo sapiens [6], 304. The Activity on Mu-type opioid receptor [2] stood at 22%.
